From PubChem
PglD DTNB = C. jejuni PglD acetyltransferase inhibitors, primary screen, biochemical, DTNB colorimetric, single point; UDP-N-acetylbacillosamine N-acetyltransferase PglD (Campylobacter jejuni); purified PglD enzyme, DTNB colorimetric CoA detection; inhibition, % at 12.5 µM; actives 0.098% (n = 360,000); in the data active means inhibition above about 16%, passing the limit was not always enough
FGF22 binding = binders of human FGF22 protein, primary screen, FGF22 synaptogenesis inhibitor project, biophysical, thermal shift, single point; activity (Tm shift, normalised), % at 9.99 µM; AID 651658, 2012; recombinant FGF22 thermal shift, SYPRO orange fluorescence; percent of sucrose octasulfate shift, DMSO zero; actives 1.5% (n = 340,000); Fibroblast growth factor 22 (Homo sapiens), Q9HCT0;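 active means mean Tm shift, scaled 0 neutral to 100 positive control, at about 1.3% or above, every replicate too, limit read from the data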
Target sequence (Q9HCT0 whole entry, looked up): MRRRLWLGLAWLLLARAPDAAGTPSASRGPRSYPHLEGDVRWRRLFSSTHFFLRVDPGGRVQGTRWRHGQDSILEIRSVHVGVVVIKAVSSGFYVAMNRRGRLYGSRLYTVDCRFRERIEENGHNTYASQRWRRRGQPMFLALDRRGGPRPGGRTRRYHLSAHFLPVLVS
E-selectin induc = E-selectin induction in HUVECs, primary screen, imaging, HUVEC, immunofluorescence imaging, single point; P16581; normalized: neutral wells 0, TNF-alpha wells 100; actives 0.37% (n = 260,000); activation, % at 7.58 µM;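 active means mean E-selectin-positive cell signal at least 10% of the positive control, reached in at least 60% of replicates, without over 20% cell loss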
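Assay system: HUVEC primary endothelial cells. Input: 3,000 HUVEC seeded per well. Doses: one compound dose added by pin transfer. Read-out basis: % PE-positive cells. Benchmarks: TNF-alpha high, DMSO low. Detection: immunofluorescence imaging. Buffer or medium: EGM-2, gelatin.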
DENV2 CPE rescue = inhibitors of DENV2 cytopathic effect, primary screen, cell-based, plate reader, single concentration; DENV2-infected cells, cytopathic effect rescue; CPE inhibition, % at 9.99 µM; actives 1.7% (n = 350,000); in the data active means CPE inhibition above about 20%, passing the limit was not always enough; tested in BHK-21 cells;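 further: 0% = median of neutral control wells and 100% = median of positive control wells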
Statin myotox sup = suppressors of statin myotoxicity in C2C12 myotubes, primary screen, cell-based, single point, plate reader; C2C12 myotubes + simvastatin, ATP luminescence, 48 h; scaled: DMSO 0, geranylgeraniol control 100; rescue of ATP level, % at 7.49 µM; actives 0.78% (n = 330,000); AID 602340, 2012;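 active means mean ATP rescue above about 67%, or every replicate alone reaching that limit, limit read from the data, passing the limit was not always enough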;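 further: myotubes were challenged with 10 µM simvastatin during compound exposure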
Xi reactivation = activators of inactive X chromosome reactivation, primary screen, imaging, XiGFP fibroblasts, GFP high-content imaging, set 2; XiGFP mouse fibroblasts, % GFP-positive cells imaging, 3 d; cells co-treated with 5-aza-dC sensitizer; scaled so ellipticine positive control = 100%; activation, % at 7.58 µM; actives 0.055% (n = 360,000);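 active means mean normalized replicate activation at least 10% and every replicate at or above 10%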;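 further: 0% = median of on-plate neutral control wells and 100% = ellipticine 6 µM median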
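Material: XiGFP fibroblasts, SV40-immortalized. Buffer or medium: DMEM plus 5-aza-dC sensitizer. Compound: single concentration per compound, delivered by pin transfer. Times: 3 days compound exposure. Controls: ellipticine 6 µM.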
Numbers without * were called inactive; ? = inconclusive; · = no result given. Hits are enriched below; roughly 3.3% of the tested compounds scored in any of these assays.

SMILES	PglD DTNB	FGF22 binding	E-selectin induc	DENV2 CPE rescue	Statin myotox sup	Xi reactivation
COc1ccc(NC(=O)N[C@@H]2CC[C@@H](CCNS(=O)(=O)c3ccccc3F)O[C@@H]2CO)cc1	1	1	0	-7	12	0
CN(C)C(=O)C[C@@H]1C=C[C@@H](NC(=O)Nc2cccc(F)c2)[C@H](CO)O1	2	0	0	-4	0	0
CC[C@H](C)[C@H](NC(N)=O)C(=O)NCCc1ccc(OC)c(OC)c1	·	43*	0	14	-5	0
CCOc1ccc(N(C(C)C(=O)Nc2cccnc2)S(C)(=O)=O)cc1 (stereo not given)	2	43*	·	-3	10	0
C[C@H](CO)N1C[C@H](C)[C@@H](CN(C)S(=O)(=O)c2ccccc2)Oc2c(NC(=O)Nc3cccc4ccccc34)cccc2C1=O	-2	0	0	168*	8	0
COc1cccc2c1C(=O)c1c(O)c3c(c(O)c1C2=O)C[C@@](O)(C(=O)CO)C[C@@H]3OC1CC(N)C(O)C(C)O1 (stereo not given in full)	·	0	?	-1	·	2
CNC[C@H]1Oc2ccc(N(C)C)cc2C(=O)N(C)C[C@@H]1C	·	·	·	·	·	0
CC(C)(C)C(=O)Nc1nc2c(s1)CN(Cc1ccccc1)CC2	·	43*	·	5	·	0
O=C(NN=Cc1c[nH]c2ccccc12)NN=Cc1c[nH]c2ccccc12	0	0	0	0	6	0
Cc1ccc(Cl)cc1NC(=O)Nc1cccs1	·	43*	0	-1	·	0
Cc1ccnc(NCc2cc(C)ccc2O)c1	-3	0	0	0	3	0
O=S(=O)(NCC1CCN(S(=O)(=O)c2ccccc2)CC1)c1ccccc1	-2	·	·	·	137*	·
Cc1nc(Sc2ccc(Cl)cc2)c(C#N)c(C)c1[N+](=O)[O-]	6	0	1	17	·	0
COc1ccc(CN(C)CC(=O)Nc2c(C)cccc2C)c(OC)c1	·	43*	·	-2	·	0
CC(C)(C)OC(=O)NCc1ccc(CNC(=O)c2[nH]cnc2C(=O)N[C@@H](Cc2ccccc2)C(=O)OC(C)(C)C)cc1	5	12*	0	7	·	0
C[C@@H]1CN([C@H](C)CO)C(=O)c2cccc(NS(=O)(=O)c3ccc(Cl)cc3)c2O[C@@H]1CN(C)S(=O)(=O)c1cccs1	3	0	-3	76*	·	0
COc1ccc(NC(=O)N(C)C[C@@H]2OCCCC[C@H](C)Oc3ccc(NC(=O)c4ccncc4)cc3C(=O)N([C@@H](C)CO)C[C@@H]2C)cc1	4	0	0	5	·	0
O=C(NCC[C@@H]1CC[C@H](NC(=O)C2CC2)[C@H](CO)O1)c1cc(Cl)cc(Cl)c1	1	0	0	1	5	0
COc1ccc(C(=O)c2ccc(OC)cc2O)c(O)c1	2	·	·	·	128*	·
Cc1cc(-n2c(C)cc(C(=O)CSc3ncnc4ccccc34)c2C)no1	-5	·	·	·	-5	·
COc1ccc(CN(C)C[C@@H]2OCCCC[C@H](C)Oc3ccc(NS(=O)(=O)c4ccc(F)cc4)cc3C(=O)N([C@H](C)CO)C[C@@H]2C)cc1	-1	0	·	7	·	0
COc1cccc(N2CC(=O)N(c3cccc(OC)c3)CC2=O)c1	·	44*	0	5	·	0
COc1ccc(CN(C)C[C@H]2Oc3ccc(NS(=O)(=O)c4ccccc4)cc3CC(=O)N([C@@H](C)CO)C[C@@H]2C)cc1	2	0	0	3	66*	0
CCN1CCN(C(c2ccccc2)c2nnnn2Cc2ccccc2)CC1 (stereo not given)	3	·	·	·	-16	·
Cc1cc(C)c(C#N)c(N2CCCC(C(N)=O)C2)n1 (stereo not given)	-4	·	·	·	170*	·
